Source: PubChem BioAssay
Values without a mark were called inactive. Records with an inconclusive call do not appear. The source made the active and inactive calls.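 How the source made its calls, unless noted: active means viability increase at or above a cutoff of the median across tested compounds plus 3 SD (cut at about 8.5% in these data, passing the limit was not always enough); inconclusive means some gains above the cutoff, reason not given; inactive means the rest.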

Legend:
[1] = OD615 S. cerevisiae growth inhibition, permissive medium, pilot counter-assay, permissive growth control for S. cerevisiae lifespan shortening project (AID 705;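 active means growth inhibition above 25% in both replicates, a cutoff set 3 SD above the mean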); settings: OD615, 24 h, at 10 µM, hits give high values
Procedure, shortened: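 assay system = Saccharomyces cerevisiae strain carrying genetically modified DeaD replicative-lifespan system | medium = SC raffinose/galactose permissive medium | dosing = 10 µM single dose, 0.25% DMSO | schedule = 24 h compound exposure at 30 °C after 4 h pre-growth | measured by = OD at 615 nm | read-out basis = growth inhibition from lowered OD615 after 24 h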

[2] = Restrictive medium S. cerevisiae growth inhibition, OD615, pilot screen of yeast lifespan reduction project, restrictive growth control (AID 706;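 active means growth inhibition above a set limit, 3 SD over mean compound inhibition, in both replicates, cut at about 43% in these data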;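 further: modified DeaD lifespan yeast strain shifted to restrictive glucose medium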); settings: OD615, 48 h, at 10 µM, hits give high values
Procedure, shortened: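 Buffer or medium: CSMM-D glucose medium. Material: genetically modified Saccharomyces cerevisiae, DeaD replicative lifespan assay strain. Times: 48 h compound exposure at 30 °C. Measured by: optical density at 615 nm.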

[3] = viability gain of MRP-1-high H69AR cells under doxorubicin, pilot screen, MRP-1 activator project, CellTiter-Glo, duplicate (AID 807); settings: H69AR viability with doxorubicin, CellTiter-Glo luminescence; at 10 µM; hits give high values;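 further: compound pretreatment 18-22 h then 72 h combined with doxorubicin; 0% = doxorubicin alone and 100% = vehicle without doxorubicin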
[4] = growth suppression of beta-catenin knockout HCT116, pilot screen, human colon tumor cells (AID 823;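 active means cell viability at or below a set limit in both duplicate runs, the limit being the all-compound median minus 4 SD, cut at about 23% in these data, passing the limit was not always enough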;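 further: 0% = wells killed by 20 µM Hyamine and 100% = untreated DMSO cell wells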); settings: CellTiter-Glo, 60 h, at 10 µM, hits give low values
[5] = growth suppression of PTEN-deleted HCT116, pilot screen, cell-based, HCT116 clonal line, CellTiter-Glo (AID 824;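 active means viability at or below 27.92% in each of two runs, the all-compound median minus 4 SD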;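 further: 0% = 20 µM Hyamine control and 100% = vehicle cell control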); settings: 60 h, at 10 µM, hits give low values
[6] = inhibitors of the yeast RAM network, pilot screen, dse1pr::URA3 reporter, 5-FOA selection (AID 869;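 active means inhibition over a set limit, the all-compound mean plus 3 SD, in both replicate runs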;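 further: 0% = DMSO wells with no growth and 100% = 10 µM 1-NA-PP1 with full growth; RAM network block rescues cells from 5-FOA so hits raise OD615 growth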); settings: S. cerevisiae dse1pr::URA3 5-FOA growth, OD615, 2 d; at 10 µM; hits give high values; strain carries analog-sensitive mutant Cbk1 kinase

| SMILES | growth inhibition [1] [%] | growth inhibition [2] | viability increase [3] [%] | viability [4] [%] | viability [5] [%] | inhibition [6] [%] |
| --- | --- | --- | --- | --- | --- | --- |
| O=C(c1cc(C2CC2)on1)N1CCN(c2ccc(F)cc2)CC1 | -18.2 | -26.9% | -1.75 | 96.8 | 92.4 | 1.9 |
| COc1ccc(-c2nc(CS(=O)CC(=O)NCc3ccc4c(c3)OCO4)c(C)o2)cc1 (stereo not drawn) | 4.12 | 14.1% | -1.69 | 94.7 | 91.1 | 2.02 |
| CCCCCCC1C(C#N)=C(N)OC2=C1C(=O)CC(C)(C)C2 (stereo not drawn) | -34.7 | -40.1% | -2.49 | 102 | 96.7 | 0.505 |
| COc1ccc(N2CCN(C(=O)CCS(=O)(=O)c3cccc4nsnc34)CC2)cc1 | -9.09 | -6.57% | -2.63 | 95.7 | 96.9 | 0.895 |
| COc1ccc(OC)c2c1sc(=NC(=O)c1ccco1)n2C | -3.52 | 4.96% | -5.98 | 71.2 | 67.7 | 2.21 |
| CCN1CCN(CC(=O)Nc2ccc(Cl)c(Cl)c2)C(=O)C1=O | 3.48 | -8.29% | -0.65 | 102 | 97.7 | 0.63 |
| CC1CCN(c2nc(-c3ccccc3)cc(C(F)(F)F)n2)CC1 | -10.7 | -11% | -1.76 | 88.1 | 90.6 | 2.21 |
| COc1ccccc1OCCSc1nnnn1-c1ccc(C)cc1 | -13.8 | -6.1% | 0.71 | 79.5 | 78.7 | 2.32 |
| C1=C(c2ccccc2)CCN(c2nc3ccccc3n3cnnc23)C1 | -7.88 | 11.2% | -3.98 | 90.4 | 86.8 | 0.34 |
| O=C(Cn1cc2c(n1)CCCCC2)NCCCN1CCOCC1 | -9.29 | -6.7% | 0.92 | 112 | 99.8 | 2.08 |
| Cc1noc(/C=C/NCc2cccnc2)c1S(=O)(=O)N(C)CC(=O)N1CCc2ccccc21 | -10.2 | -7.69% | -3.19 | 91.2 | 86.4 | 2.5 |
| N#Cc1c(NC(=O)CCCN2C(=O)c3ccccc3C2=O)oc(-c2ccccc2)c1-c1ccccc1 | -1.81 | 1.75% | 2.13 | 101 | 94.7 | -0.33 |
| Cn1c(-n2c(CCCN3C(=O)c4ccccc4C3=O)nc3ccccc3c2=O)nc2ccccc21 | -1.74 | 2.53% | -3.91 | 84.5 | 87.2 | 2.62 |
| O=C1C2CCCN2C(c2ccc(F)cc2)N1c1ccc(Cl)cc1 (stereo not drawn) | -13 | -0.82% | -2.59 | 76.5 | 67.8 | 3.84 |
| Clc1ccc(Cc2nnc(-c3cccs3)o2)cc1 | -0.04 | 5.1% | 4.43 | 106 | 95.9 | 0.935 |
| COc1ccc(NC(=O)c2nnn(Cc3ccc(SC)cc3)c2N)c(OC)c1 | -1.88 | -10.7% | -0.11 | 100 | 93.1 | 4.42 |
| CCOc1ccccc1NC1c2ccccc2C(=O)N1c1ccc(C)cn1 (stereo not drawn) | -14.3 | 3.06% | -1.37 | 88.2 | 88 | 0.395 |
| Oc1ccccc1C(=S)N1CCCCC1 | 8.11 | 23.6% | -2.83 | 94.7 | 89.8 | 2.25 |
| COC(=O)CSc1nc2ccc(NC(=O)CSc3nnnn3Cc3ccccc3)cc2s1 | -3.46 | 13.8% | 1.67 | 87.2 | 96.9 | 4.05 |

| SMILES | growth inhibition [1] [%] | growth inhibition [2] | viability increase [3] [%] | viability [4] [%] | viability [5] [%] | inhibition [6] [%] |
| --- | --- | --- | --- | --- | --- | --- |
| Cc1ccc(Cl)cc1N1CCN(C(=O)CCS(=O)(=O)c2cccc3nonc23)CC1 | 3.25 | -4.52% | -3.47 | 79.5 | 75.4 | 0.805 |
| COc1cc2c(cc1OC)C(c1ccccc1)N(C(=O)c1ccco1)CC2 (stereo not drawn) | -21.2 | -17.6% | -3.16 | 68.4 | 63.5 | 2.55 |
| O=C1CCCN1CCCNc1ncnc2c1cnn2-c1ccc(Cl)cc1 | 0.48 | 1.48% | -0.95 | 85 | 77 | 1.3 |
| CCOC(=O)CSc1nc2c(c(=O)n(C)c(=O)n2C)n1Cc1ccccc1F | -8.61 | 2.55% | 0.38 | 95.9 | 93.6 | 2 |
| CCCCSc1nc2c(c(=O)[nH]c(=O)n2C)n1CCc1ccccc1 | -16.6 | -9.86% | -3.38 | 84.1 | 85.9 | 2.35 |
| CC1CCN(c2nc3c(c(=O)[nH]c(=O)n3C)n2CCCc2ccccc2)CC1 | -15.8 | -41.8% | -3.5 | 79.9 | 72.9 | 1.45 |
| Cn1cccc1Cc1nnc(SCC(=O)Nc2ccc3c(c2)OCCO3)n1CCc1ccccc1 | 6.56 | 22.1% | -1.87 | 90.2 | 81 | 2.25 |
| COC(=O)c1ccc(CSc2ccc3nnc(-c4cccc(F)c4)n3n2)o1 | 6.12 | 49% (active) | -3.24 | 87.9 | 91.4 | -0.025 |
| COc1ccc2cc(CCNC(=O)c3ccc(Br)o3)c(=O)[nH]c2c1 | -10.1 | -17% | -2.65 | 95.9 | 90.3 | 1.84 |
| CCOc1ccc(-c2nc(CSCC(=O)N3CCN(c4cccc(OC)c4)CC3)c(C)o2)cc1 | 5.25 | 19.7% | -2.52 | 34 | 47.4 | 1.53 |
| CCC(C)(C(=O)NC1CCCC1)N(C(=O)CNC(C)=O)c1ccc(C)cc1 (stereo not drawn) | -1.46 | -5.89% | -0.57 | 94.2 | 96.7 | 2.1 |
| CCOC(=O)C1CCN(C(=O)Nc2ccc(Cl)cc2)CC1 | -17.2 | -13.1% | 1.32 | 96.7 | 102 | -0.18 |
| Cc1cc(NC(=O)c2noc3c2CCc2ccccc2-3)n(-c2ccccc2)n1 | -11.9 | -2.05% | -2.71 | 94.9 | 98.3 | 2.88 |
| COc1ccc(OC)c(NC(=O)C2CCC(CNc3c(N4CCC(C)CC4)c(=O)c3=O)CC2)c1 (stereo not drawn) | -5.59 | -11.5% | -4.93 | 70.8 | 70.1 | 0.96 |
| CCC(Sc1nc2c(cnn2-c2ccccc2)c(=O)[nH]1)C(=O)OC (stereo not drawn) | -17.3 | -17.4% | -1.58 | 91.8 | 91.5 | 0.65 |
| Cc1cccc(C)c1OCc1nnc(SCC(=O)Nc2nccs2)o1 | -0.12 | 0.57% | -1.15 | 94 | 87.4 | 2.88 |
| COc1cc(Cl)c(S(=O)(=O)N2CCN(Cc3ccc4c(c3)OCO4)CC2)cc1Cl | -9.75 | -4.02% | -2.17 | 84.2 | 82.2 | 1.04 |
| C=CCNc1ncnc2c1cnn2-c1ccc(Cl)cc1 | -2.23 | 1.64% | 2.88 | 106 | 106 | 4.6 |
| Cc1ccc(-c2nc(CS(=O)CC(=O)NCc3ccc(Cl)cc3)c(C)o2)cc1 (stereo not drawn) | 1.44 | -4.35% | -2.83 | 73.5 | 80.2 | 3.42 |
